CR mimetic SO – reduction of superoxide in aged yeast, primary screen, HTS | 330,000 tested, 0.18% active | superoxide response (% of plate mean), % at 10 µM | AID 2690, 2010 | S. cerevisiae aged cells, superoxide DHE fluorescence; active compounds read low;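 active = superoxide response under a set limit, about three screen SD below normal, cut at about 65% in these data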;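 also: yeast aged for seven days with compound at 30 °C before DHE staining; 100% = average MFI of all compound-treated wells on the plate with controls excluded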
TRPC4 block – inhibitors of mouse TRPC4 channel, primary screen, Fluo4 calcium, HEK293 TRPC4beta/mu-opioid cells. Short transient receptor potential channel 4 (Mus musculus), Q9QUQ5. DAMGO-evoked Fluo4 calcium flux; active compounds read low. B-score at 10 µM. 300,000 tested, 0.39% active;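 active = B-score over 3 SD under the library average, no early fluorescence shift, positive overall ratio signal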
Target sequence (Q9QUQ5 whole entry, looked up): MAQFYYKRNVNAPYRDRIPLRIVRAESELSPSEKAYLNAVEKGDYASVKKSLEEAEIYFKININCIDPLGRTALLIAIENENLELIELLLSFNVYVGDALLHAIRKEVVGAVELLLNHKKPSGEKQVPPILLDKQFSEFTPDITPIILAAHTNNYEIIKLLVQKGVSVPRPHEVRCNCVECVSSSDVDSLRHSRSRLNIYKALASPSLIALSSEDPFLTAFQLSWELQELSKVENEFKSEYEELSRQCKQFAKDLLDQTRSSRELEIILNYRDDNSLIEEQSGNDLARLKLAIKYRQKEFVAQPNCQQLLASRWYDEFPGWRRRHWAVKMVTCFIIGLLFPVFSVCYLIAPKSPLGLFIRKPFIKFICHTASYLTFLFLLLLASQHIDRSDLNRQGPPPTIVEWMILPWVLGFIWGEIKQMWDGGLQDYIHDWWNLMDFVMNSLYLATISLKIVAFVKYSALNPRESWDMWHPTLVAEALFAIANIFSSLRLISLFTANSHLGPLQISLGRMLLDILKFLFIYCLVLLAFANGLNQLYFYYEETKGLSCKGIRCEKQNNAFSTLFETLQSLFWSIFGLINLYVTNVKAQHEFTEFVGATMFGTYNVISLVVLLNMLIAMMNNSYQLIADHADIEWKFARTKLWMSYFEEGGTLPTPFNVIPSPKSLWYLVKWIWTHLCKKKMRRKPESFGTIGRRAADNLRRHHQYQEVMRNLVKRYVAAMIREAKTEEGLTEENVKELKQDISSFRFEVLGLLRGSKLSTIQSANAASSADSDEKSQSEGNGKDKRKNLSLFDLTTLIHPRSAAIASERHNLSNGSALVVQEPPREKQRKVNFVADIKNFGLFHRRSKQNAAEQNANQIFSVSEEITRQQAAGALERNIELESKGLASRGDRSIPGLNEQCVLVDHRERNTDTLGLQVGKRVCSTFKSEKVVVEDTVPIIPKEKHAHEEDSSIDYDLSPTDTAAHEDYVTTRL
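Material: HEK293 cells with stable TRPC4beta plus mu-opioid receptor expression; probe or stimulus: DAMGO in two steps, submaximal then maximal; technique: Fluo4 calcium fluorescence by kinetic imaging, 5 s 1 Hz baseline; measure: integrated fluorescence ratio relative to baseline, converted to per-well B score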
TRPC4 potent – positive allosteric modulators of TRPC4, primary screen, cell-based, mouse TRPC4beta, HEK293 mu-opioid, Fluo-4 calcium | Short transient receptor potential channel 4 (Mus musculus), Q9QUQ5 | DAMGO EC20, Fluo-4 Ca2+ flux; active compounds read high | 310,000 tested, 0.42% active | B-score at 10 µM;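 active = B-score of calcium response area above 5 SD of library B-scores, with initial fluorescence ratio within 5 SD of library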;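 also: B-score of integrated fluorescence ratio over time as area under calcium response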
TRPC6 inhibitor – mouse TRPC6 channel inhibitors, primary screen, cell-based, HEK293, membrane potential dye; ACh-evoked depolarization; active compounds read low; B-score at 10 µM; 310,000 tested, 1.1% active; AID 2553, 2010;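 active = B-score under library mean minus 3 SD, initial fluorescence not abnormally high, positive integrated signal ratio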;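 also: B-score derived from integrated fluorescence ratio over the kinetic read; more negative B-score means stronger inhibition of depolarization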
TRPC4 agonist – activators of mouse TRPC4 channel, primary screen, Fluo4 calcium, HEK293 TRPC4beta/mu-opioid cells; AID 2237, 2010; B-score at 10 µM; Fluo4 calcium fluorescence; active compounds read high; 310,000 tested, 0.49% active;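 active = B-score above 5 SD of library B-scores, and initial fluorescence ratio not above library mean plus 5 SD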;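 also: positive B-score marks a calcium rise read as TRPC4 activation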
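Incubation: 45 min room-temperature Fluo4 loading, 110 s read / System: HEK293 cells stably co-expressing mouse TRPC4beta and mu-opioid receptor / Signal: Fluo4 fluorescence, kinetic / Control set: buffer (low) and maximal DAMGO (high) / Measure: integrated baseline-normalised fluorescence ratio, converted to per-well B score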
TRPC6 act – mouse TRPC6 channel activators, primary screen, cell-based, HEK293, membrane potential dye. 310,000 tested, 0.13% active. AID 2550, 2010. HEK293-TRPC6 membrane potential dye fluorescence; active compounds read high. B-score at 10 µM. Short transient receptor potential channel 6 (Mus musculus), Q61143;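 active = B-score of the integrated fluorescence ratio above library mean plus 3 SD, and starting fluorescence ratio within library mean plus 5 SD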;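 also: higher score means more depolarization so channel activation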
TRPC4 sel inh 2 – second selectivity test of TRPC6 inhibitors: effect on mouse TRPC4. shares compounds with TRPC6 inhibitor. HEK293 TRPC4/MOR, membrane potential dye fluorescence; channel activated by saturating DAMGO dose. inhibition, % at 10 µM. 920 tested, 42% active. AID 2776;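 active = compounds whose fluorescence signal differed from control wells by over 3 SD, either direction, in both duplicate plates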
TRPC4 spec – mouse TRPC4 modulation by TRPC6 hits, confirmation, selectivity assay for TRPC6 inhibitor project, cell-based, HEK293 TRPC4/mu-opioid, membrane potential dye. shares compounds with TRPC6 inhibitor. membrane potential fluorescence. activity change, negative = inhibition, % at 10 µM. 920 tested, 61% active;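 active = rise or fall in signal beyond 3 SD of buffer-only wells in both replicate plates, either sign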;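 also: integrated kinetic ratio of fluorescence range over baseline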
HEK293 MPD ctr 2-1 – nonspecific membrane potential effects, parental HEK293, confirmation, counter-screen for TRPC6 inhibitor project, cell-based, second counter screen | shares compounds with TRPC6 inhibitor | parental HEK293 membrane potential dye fluorescence; maximal acetylcholine challenge after compound addition | signal change vs control, % at 10 µM | 920 tested, 31% active | AID 2779, 2010;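 active = membrane potential signal moving either way by over 3 SD of the maximum-effect control, in both duplicate plates, meaning non-specific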
HEK293 MPD ctr-1 – membrane potential modulation in parental HEK293, confirmation, counter-screen for TRPC6 inhibitor project, cell-based. shares compounds with TRPC6 inhibitor. parental HEK293 membrane potential dye fluorescence. membrane potential signal change, % at 10 µM. 920 tested, 60% active;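 active = membrane potential signal shifting up or down by more than 3 SD of buffer-only wells, on both duplicate plates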
HEK293 MPD ctr-2 – parental HEK293 membrane potential modulation, confirmation, counter-screen for TRPC6 modulator project, cell-based; shares compounds with TRPC6 inhibitor; membrane potential dye fluorescence; membrane potential signal change, % at 10 µM; 2,400 tested, 51% active; AID 488924, 2010;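 active = membrane potential signal moves up or down beyond 5 SD from buffer-only wells, on both duplicate plates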
HEK293 MPD ctr 2-2 – parental HEK293 nonspecific activity of TRPC6 modulators, second screen. shares compounds with TRPC6 inhibitor. inhibition, % at 10 µM. AID 488926. membrane potential dye fluorescence; after compound, maximal acetylcholine stimulation. 2,400 tested, 14% active;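 active = membrane potential signal drops by more than 5 SD from the mean control signal, in both duplicate plates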;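 also: plate controls were acetylcholine ECmax control wells for no effect and buffer only wells for full effect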
TRPC4 ctr mod – TRPC4 modulation by TRPC6 hit compounds, confirmation, selectivity assay for TRPC6 modulator project, cell-based, HEK293 TRPC4/mu-opioid, membrane potential dye, mouse; shares compounds with TRPC6 inhibitor; membrane potential fluorescence; percent change from control (negative = decrease, positive = increase), % at 10 µM; 2,400 tested, 69% active; AID 488927, 2010;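 active = membrane potential signal moved up or down beyond 5 SD of buffer control wells, in both duplicate plates, actives on both sides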;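 also: plate controls were assay buffer wells for no effect and DAMGO maximal-effect wells for full effect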
TRPC4 ctr inh 2 – mouse TRPC4 off-target activity of TRPC6 modulators, second screen. shares compounds with TRPC6 inhibitor. HEK293 TRPC4/mu-opioid, membrane potential dye fluorescence; stimulated with maximal-effect DAMGO. inhibition, % at 10 µM. 2,400 tested, 55% active;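 active = drop in membrane potential signal beyond 5 SD of the control wells in both duplicate plates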;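 also: TRPC4 counter screen for TRPC6 hits run under conditions tuned for TRPC6 not TRPC4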
TRPC6 inh conf – mouse TRPC6 channel inhibitors, confirmation, HEK293 cells, membrane potential dye, duplicate; 3,300 tested, 43% active; inhibition, % at 10 µM; shares compounds with TRPC6 inhibitor; ACh-evoked depolarization;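 active = fluorescence ratio falls more than 5 SD below the full-stimulation control mean, in both duplicate runs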;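 also: integrated fluorescence ratio of peak minus minimum over baseline after agonist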
TRPC6 act conf – mouse TRPC6 channel activators, confirmation, HEK293 cells, membrane potential dye, duplicate; activation, % at 10 µM; AID 488961, 2010; shares compounds with TRPC6 inhibitor; HEK293-TRPC6 membrane potential dye fluorescence, FDSS; 2,800 tested, 11% active;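 active = ratio signal rise beyond 5 SD above unstimulated control wells' mean, seen in both duplicate runs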;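 also: plate controls were buffer EC0 wells for no effect and acetylcholine ECmax response for full effect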
Starred values were filed as active, the others as inactive; i = inactive; / = no result given. A selection: hits, their analogues and other compounds. The true share with any hit is near 2.3%.

SMILES	CR mimetic SO	TRPC4 block	TRPC4 potent	TRPC6 inhibitor	TRPC4 agonist	TRPC6 act	HEK293 MPD ctr-2	HEK293 MPD ctr 2-2	TRPC4 ctr mod	TRPC4 ctr inh 2	TRPC6 inh conf	TRPC6 act conf	others
CCCCN1C(=O)/C(=C/C=C2\Oc3ccccc3N2CC)SC1=S	/	i	i	i	i	35*	338%*	i	99%*	i	i	i
Cc1ccc(O)c(CNCCNCc2cc(C)ccc2O)c1	95	i	i	-6.4*	i	i	161%*	i	16%*	82%*	44%*	/
Cc1nc2sc(C(c3ccco3)N3CCC(C)CC3)c(O)n2n1 (stereo not given)	86	i	i	i	i	i	/	/	/	/	/	/
COCCOC(=O)C(C#N)c1nc2ccccc2nc1N1CCN(Cc2ccccc2)CC1 (stereo not given)	93	i	i	-6.2*	i	i	i	i	i	36%*	i	i
O=C(NC1CCCC1)C(c1ccccc1)N(C(=O)c1csnn1)c1ccccc1F (stereo not given)	91	i	i	i	i	i	/	/	/	/	/	/
COCCn1c(COc2cccc(OC)c2)nnc1SCC(=O)NC1CCCCC1	99	i	i	i	i	i	/	/	/	/	/	/
O=C(CSc1n[nH]c(=O)n1C1CC1)Nc1ccc(OC(F)(F)F)cc1	86	/	/	/	/	/	/	/	/	/	/	/
Cc1c(CCOC(=O)C23CC4CC(CC(C)(C4)C2)C3)sc[n+]1Cc1ccccc1	93	i	i	i	i	i	/	/	/	/	/	/
COc1ccc(CCn2c(=N)c(C(=O)N3CCN(C)CC3)cc3c(=O)n4ccccc4nc32)cc1	87	i	i	-7.2*	i	i	-274%*	84%*	-50%*	62%*	68%*	i
Cc1ccc(-c2nc(NCCN(C)C)c3ccccc3n2)cc1	98	i	i	i	i	i	/	/	/	/	/	/
CCN(CC)CC(O)COc1ccc2c(c1)c(C(C)=O)c(C)n2-c1ccccc1 (stereo not given)	97	i	i	-5.5*	i	i	i	i	i	74%*	50%*	i
CCC(CC)NC(=O)CO/N=C/c1ccc(Cl)cc1Cl	103	i	i	i	i	i	/	/	/	/	/	/
CC[n+]1cccc(-c2nc3ccccc3s2)c1	85	i	i	-5.5*	i	i	-162%*	i	-26%*	i	i	i
CCN(CC)CCN(C(=O)Cn1nnc(-c2ccc(C)o2)n1)C(C(=O)NC(C)(C)C)c1cccs1 (stereo not given)	103	i	i	i	i	18*	488%*	i	112%*	32%*	i	242%*
C#CCN(C(=O)c1ccc(OC2CCN(C(=O)CCOC)CC2)cc1)C1CCCCC1	102	i	i	i	i	i	/	/	/	/	/	/
COc1cccc2sc3ccc(C#CC4(N)CCCCC4)cc3c(=O)c12	115	i	i	-9.2*	i	i	/	/	/	/	57%*	i	TRPC4 sel inh 2=59%*;TRPC4 spec=-15%*;HEK293 MPD ctr 2-1=i;HEK293 MPD ctr-1=-228%*
Cc1cc(C)c2c(CC(=O)O)coc2c1	112	i	i	i	i	i	/	/	/	/	/	/
CN1CCN(CCCN2c3ccccc3Sc3ccc(S(=O)(=O)N(C)C)cc32)CC1	88	/	/	/	/	/	/	/	/	/	/	/
CCC(=O)N/C(=N/c1nc(C)cc(C)n1)Nc1cccc(OC)c1	113	i	i	-5.8*	i	i	i	i	i	i	i	i
COC(=O)[C@]1(C)N[C@H](CN(C)C(C)=O)[C@@H]2C(=O)N(C)C(=O)[C@@H]21	104	/	/	/	/	/	/	/	/	/	/	/

Screens: PubChem, several laboratories
